Measurements from the RNAGym collection of RNA variant scans (doi:10.1126/science.aae0568).
Fewer inactive variants are shown than the library holds.

B1: tRNA (parent)
chain: GUUCCGUUGGCGUAAUGGUAACGCGUCUCCCUCCUAAGGAGAAGACUGCGGGUUCGAGUCCCGUACGGAACG

Variants of: B1
Test: yeast fitness relative to wild type (ratio to wild type); higher = fitter; tRNA-Arg(CCU), competitive growth, 37 C, YPD
Outline: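 For this measurement, the tRNA-Arg(CCU) gene was varied by chemical synthesis at a 3% per-site mutation rate across 69 sites, and each variant was placed at the native genomic locus in Saccharomyces cerevisiae. The pooled strains went through a 24-hour competition in YPD at 37°C in six parallel replicates, with amplicons from start and end populations read by 100-nucleotide paired-end sequencing. Darwinian fitness relative to wild type followed from the change in each genotype's frequency. Genotypes needed ≥ 100 starting reads, and estimates < 0.5 were set to 0.5.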

| Variant | yeast fitness |
| --- | --- |
| A21G A36U U53A | 0.58 |
| A15C C27G G39C U47A | 0.689 |
| U16A A69C | 0.969 |
| U7C G41A A42C G50C A70C | ≤ 0.5 |
| A20C U59A C62G A70C | ≤ 0.5 |
| A15C C22U G38A C55G | ≤ 0.5 |
| A21C C31U | 0.733 |
| C11G C24U A57G G68C | ≤ 0.5 |
| A15U C29G C31G | ≤ 0.5 |
| G12A A37U | 0.653 |
| U26G A69C | 0.948 |
| C5U U32C C33U C62U A65G | ≤ 0.5 |
| C22G U53A G68C | ≤ 0.5 |
| U3A C5G U13G C46G C62G A70U | ≤ 0.5 |
| A21C G58C | 0.84 |
| G18C G25C C33U C61U | ≤ 0.5 |
| A15G A21G G52C C62A | 0.616 |
| U19A G25C C33A A37G C55U | ≤ 0.5 |
| U2G C5U C34G C62U | ≤ 0.5 |
| U32C G38C G68C | ≤ 0.5 |
| U13A U16A U54A A65G | ≤ 0.5 |

| Variant | yeast fitness |
| --- | --- |
| G12C C22G G23A A37C A43C C62G G63A C66G A69G | ≤ 0.5 |
| U26A C66U | 0.824 |
| U26A C66A | 0.572 |
| G6C A40G C66U | ≤ 0.5 |
| G17C A36G A45G | 0.505 |
| G9C G12C A14G A20C G67C | ≤ 0.5 |
| C5A C34U U35A C49A U54A | 0.661 |
| C4U C5A U59C C60G | ≤ 0.5 |
| G10A G51A C66U | ≤ 0.5 |
| G6A C29G U32C A69C | ≤ 0.5 |
| A15G G50A G58C C66U | ≤ 0.5 |
| U3A A40C C62U | 0.548 |
| U8C A42U C62A C66U | ≤ 0.5 |
| C4U A20U C29U | ≤ 0.5 |
| C29G C30A C49U | ≤ 0.5 |
| A15G C27G A70U | 0.543 |
| U2C C31A G38C G50A | 0.604 |
| G9C U32C A43C | ≤ 0.5 |
| G10C U35G | ≤ 0.5 |
| C11G A20C C24U A36C U47A | 0.61 |
| G9A A21G U59A | 0.731 |

| Variant | yeast fitness |
| --- | --- |
| G6A U54C A57U G58A A65U | ≤ 0.5 |
| C30A C49U G67U | 0.608 |
| C11A G38C | 0.586 |
| U3C C22G C27A C49U | ≤ 0.5 |
| G9A G58A | 0.918 |
| A15G G56A | 0.971 |
| C29A U32C A42U A69U | ≤ 0.5 |
| G39C G44C G52C | 0.623 |
| U13G A21C | 0.611 |
| G9A A42U | 0.87 |
| G9A A42G | 0.96 |
| G6A G9C G68C | ≤ 0.5 |
| C24A A65U | 0.549 |
| U8A G18A C34U A42C | ≤ 0.5 |
| U28C A45C | 0.993 |
| C30A A37C G38C | ≤ 0.5 |
| U8C A43C | 0.939 |
| C5U C11A C24G C27G A36U G38C A70C | ≤ 0.5 |
| A36U G56C | 0.563 |
| A14G C24U G48C C66A | ≤ 0.5 |
| C4U G38C C61U | 0.54 |

| Variant | yeast fitness |
| --- | --- |
| C31A A37G | 0.672 |
| C4U A57G G58C | 0.736 |
| C31G C34U A40C C60A C61A G63A | ≤ 0.5 |
| C5U C27G A40C | ≤ 0.5 |
| C5G C11G A20C C33U C34U | ≤ 0.5 |
| C62U A69G A70U | 0.648 |
| G17C A20G C46A C60U | ≤ 0.5 |
| A40C A57C | 0.637 |
| C4G A40C G68C | ≤ 0.5 |
| C27U C30A C46G | 0.698 |
| U7C U19G G51A U59A C66A | ≤ 0.5 |
| U19C U32C | 0.926 |
| U13C U16A A57U | ≤ 0.5 |
| U2G G6A C27U G39C | ≤ 0.5 |
| G6A G10A G39C A70C | ≤ 0.5 |
| C4G G17A U26C U28C A40G A70C | ≤ 0.5 |
| C29A A42U U64C A69C | ≤ 0.5 |
| U13A C24G U28A C30U C31G G41C G56A A57C | ≤ 0.5 |
| G48A G52C A57C C62A | ≤ 0.5 |
| A15G A37U A43C | 0.518 |
| G6C C34U G52C | 0.565 |
